{
  "source": "ChEMBL document CHEMBL4825663",
  "about": "(J Med Chem, 2021)",
  "key": {"NCI-H460 [1]": {"test_system": "NCI-H460", "assay": "Antitumor activity against human NCI-H460 cells xenografted in athymic nude mouse assessed as median tumor growth delay at 30 mg/kg, po administered every other day for 4 doses in presence of 12 mg/kg encequidar and monitored for 48 days", "type": "functional", "details": "time 48 day", "method_in_brief": "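Female athymic NCr-nu mice carried subcutaneous NCI-H460 xenografts. […] Tumor weights and body weights were followed for 48 days after implantation. Read-out was median tumor growth delay.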"}, "NCI-H460 [2]": {"test_system": "NCI-H460", "assay": "Antitumor activity against human NCI-H460 cells xenografted in athymic nude mouse assessed as median tumor growth delay at 50 mg/kg, po administered every other day for 4 doses in presence of 20 mg/kg encequidar and monitored for 48 days", "type": "functional", "details": "time 48 day", "method_in_brief": "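Female athymic NCr-nu mice bearing subcutaneous NCI-H460 human lung tumor xenografts. Paclitaxel (30, 40 or 50 mg/kg) and the P-gp inhibitor (12, 16 or 20 mg/kg; ratio 2.5:1) given together as one oral gavage solution every other day for four doses. IV paclitaxel (18 and 24 mg/kg) on the same schedule for comparison. Tumor weights and body weights followed for 48 days after implantation. Read-out: median tumor growth delay.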"}, "[3]": {"assay": "Toxicity in athymic nude mouse xenografted with human NCI-H460 cells assessed as mortality at 18 to 24 mg/kg, iv administered every other day for 4 doses monitored for 48 days", "type": "organism-based", "details": "in vivo, 1152 h, dose 18-24 mg/kg, time 48 day", "method_in_brief": "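Female athymic NCr-nu mice carried subcutaneous NCI-H460 human lung tumor xenografts. Paclitaxel was given IV at 18 or 24 mg/kg every other day for four doses. Animals were followed for 48 days after tumor implantation, with individual body weights and mortality recorded alongside tumor weights.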"}, "MDA-MB-231 [4]": {"test_system": "MDA-MB-231", "assay": "Antitumor activity against human MDA-MB-231 cells xenografted in athymic nude mouse assessed as reduction in median number of days for tumor to reach two tumor mass doubling at 30 mg/kg, po administered every other day for 4 doses in presence of 12 mg/kg encequidar and monitored for 70 to 82 days (reference value: 13.1 day)", "type": "functional", "details": "time 70-82 day"}, "[5]": {"assay": "Ratio of drug concentration in BALB/c mouse lung to plasma at 20 mg/kg, po measured upto 24 hrs in presence of 10 mg/kg encequidar by LC-MS/MS analysis", "type": "ADME, organism-based"}, "[6]": {"assay": "Drug metabolism in dog plasma assessed as metabolic ratio of 3-p-hydroxypaclitaxel at 6 mg/kg, po in presence of 3 mg/kg encequidar", "type": "ADME, organism-based, Canis lupus familiaris", "details": "in vivo"}, "MDA-MB-231 [7]": {"test_system": "MDA-MB-231", "assay": "Antitumor activity against human MDA-MB-231 cells xenografted in athymic nude mouse assessed as reduction in median number of days for tumor to reach two tumor mass doubling at 18 mg/kg, iv administered every other day for 4 doses and monitored for 70 to 82 days (reference value: 13.1 day)", "type": "functional", "details": "time 70-82 day"}, "[8]": {"assay": "Half life in Sprague-Dawley rat at 6 mg/kg, iv measured upto 24 hrs by LC-MS/MS analysis", "details": "in vivo"}, "[9]": {"assay": "Toxicity in Sprague-Dawley rat at 2000 mg/kg, po administered as single dose and measured upto 13 weeks", "type": "organism-based", "details": "in vivo, 2184 h"}, "[10]": {"assay": "Toxicity in Beagle dog at 200 mg/kg, po administered as repeated dose and measured upto 13 weeks", "type": "organism-based, Canis lupus familiaris", "details": "in vivo, 2184 h"}, "[11]": {"assay": "Inhibition of P-gp in MDCK-MDR1 cells assessed as reduction in basal to apical transport of paclitaxel measured after 120 mins by LC-MS/MS analysis", "type": "cell-based", "details": "Canis lupus familiaris, MDCK-MDR1, 2 h"}, "[12]": {"assay": "Toxicity in Sprague-Dawley rat assessed as histiocytosis in lymph nodes at 10 to 50 mg/kg, po and measured after 4 to 13 weeks", "type": "organism-based, Lymph node", "details": "in vivo, dose lower 10 mg/kg, time lower 4 weeks, dose upper 50 mg/kg, time upper 13 weeks"}, "[13]": {"assay": "Cmax in human at 900 mg, po administered as single dose", "type": "ADME, organism-based", "parameters": "route oral, dose 900 mg", "details": "in vivo"}, "[14]": {"molecular_target": "T1, Solute carrier organic anion transporter family member 1B1 (Homo sapiens, UniProt Q9Y6L6)", "T1 sequence (Q9Y6L6 whole entry)": "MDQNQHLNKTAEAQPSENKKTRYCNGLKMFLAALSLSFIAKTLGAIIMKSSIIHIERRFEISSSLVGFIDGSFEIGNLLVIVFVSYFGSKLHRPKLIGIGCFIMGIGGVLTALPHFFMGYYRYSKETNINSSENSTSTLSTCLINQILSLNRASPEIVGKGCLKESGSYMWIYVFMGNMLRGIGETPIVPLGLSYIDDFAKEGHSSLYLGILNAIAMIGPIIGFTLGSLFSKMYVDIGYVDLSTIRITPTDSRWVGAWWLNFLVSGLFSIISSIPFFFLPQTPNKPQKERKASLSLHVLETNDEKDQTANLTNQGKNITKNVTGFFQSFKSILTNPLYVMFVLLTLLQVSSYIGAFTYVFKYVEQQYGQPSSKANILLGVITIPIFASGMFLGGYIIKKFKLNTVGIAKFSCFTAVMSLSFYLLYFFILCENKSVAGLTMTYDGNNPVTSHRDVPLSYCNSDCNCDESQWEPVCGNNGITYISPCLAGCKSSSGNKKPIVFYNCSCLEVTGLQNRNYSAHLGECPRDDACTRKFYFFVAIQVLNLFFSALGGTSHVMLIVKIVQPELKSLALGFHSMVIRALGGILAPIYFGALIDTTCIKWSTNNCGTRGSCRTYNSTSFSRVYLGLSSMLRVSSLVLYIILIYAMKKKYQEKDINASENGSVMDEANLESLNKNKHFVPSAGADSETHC", "assay": "Inhibition of human OATP1B1 assessed as reduction in intracellular probe substrate accumulation upto 100 uM by microplate scintillation counter analysis relative to control", "type": "cell-based", "method_in_brief": "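Cellular uptake-inhibition assays used Chinese hamster ovary, HEK293 or MDCKII cells stably expressing the respective human SLC transporter, run alongside the corresponding control cells. Inhibitor was tested at concentrations up to 100 μM.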"}, "[15]": {"molecular_target": "T2, Broad substrate specificity ATP-binding cassette transporter ABCG2 (Homo sapiens, UniProt Q9UNQ0)", "T2 sequence (Q9UNQ0 whole entry)": "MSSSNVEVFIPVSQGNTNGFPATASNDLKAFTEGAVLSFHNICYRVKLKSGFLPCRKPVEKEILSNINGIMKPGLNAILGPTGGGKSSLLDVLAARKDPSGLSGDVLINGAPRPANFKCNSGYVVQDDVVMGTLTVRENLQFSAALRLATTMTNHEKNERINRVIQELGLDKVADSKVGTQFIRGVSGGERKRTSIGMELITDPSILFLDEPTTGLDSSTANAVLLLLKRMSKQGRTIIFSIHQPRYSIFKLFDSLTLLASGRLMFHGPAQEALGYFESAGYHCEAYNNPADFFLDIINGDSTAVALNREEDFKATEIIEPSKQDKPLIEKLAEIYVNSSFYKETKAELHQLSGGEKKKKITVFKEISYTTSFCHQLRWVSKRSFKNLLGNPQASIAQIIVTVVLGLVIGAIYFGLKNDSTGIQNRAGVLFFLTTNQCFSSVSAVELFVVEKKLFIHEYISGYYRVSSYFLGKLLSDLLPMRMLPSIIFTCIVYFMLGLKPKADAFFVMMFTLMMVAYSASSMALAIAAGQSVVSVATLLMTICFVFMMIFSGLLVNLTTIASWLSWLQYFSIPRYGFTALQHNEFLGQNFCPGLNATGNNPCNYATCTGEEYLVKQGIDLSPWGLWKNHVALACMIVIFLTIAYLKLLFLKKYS", "assay": "Inhibition of sulfasalazine-stimulated BCRP ATP ase activity (unknown origin)"}},
  "data": [
    {"smiles": "CC(=O)O[C@H]1C(=O)[C@@]2(C)[C@H]([C@H](OC(=O)c3ccccc3)[C@]3(O)C[C@H](OC(=O)[C@H](O)[C@@H](NC(=O)c4ccccc4)c4ccccc4)C(C)=C1C3(C)C)[C@]1(OC(C)=O)CO[C@@H]1C[C@@H]2O", "note": "[PACLITAXEL]", "values": [
      {"measurement": "Time", "setting": "NCI-H460 [1]", "result": 9.9, "unit": "days"},
      {"measurement": "Time", "setting": "NCI-H460 [2]", "result": 12.7, "unit": "days"},
      {"measurement": "Activity", "setting": "[3]", "result": "Non-Toxic"},
      {"measurement": "Time", "setting": "MDA-MB-231 [4]", "result": ">69", "unit": "days"},
      {"measurement": "Kp at 24 h", "setting": "[5]", "result": "> 1"},
      {"measurement": "Ratio", "setting": "[6]", "result": 0.01},
      {"measurement": "Time", "setting": "MDA-MB-231 [7]", "result": ">69", "unit": "days"},
      {"measurement": "half-life at 24 h", "setting": "[8]", "result": 7.7, "unit": "h"}
    ]},
    {"smiles": "COc1cc2c(cc1OC)CN(CCc1ccc(-n3nnc(-c4cc(OC)c(OC)cc4NC(=O)c4cc(=O)c5ccccc5o4)n3)cc1)CC2", "values": [
      {"measurement": "Activity", "setting": "[9]", "result": "Non-Toxic"},
      {"measurement": "Activity", "setting": "[10]", "result": "Non-Toxic"},
      {"measurement": "IC50", "setting": "[11]", "result": 35, "unit": "nM"},
      {"measurement": "Activity", "setting": "[12]", "result": "Toxic"},
      {"measurement": "Cmax", "setting": "[13]", "result": 6.6, "unit": "ng/mL"},
      {"measurement": "inhibition (INH)", "setting": "[14]", "result": "< 50", "unit": "%"},
      {"measurement": "IC50", "setting": "[15]", "result": "> 3720", "unit": "nM"}
    ]}
  ]
}
